The results in this text go back to the EternaBench riboswitch data.

The series relates to MS2 coat protein. Put plainly: apparent Kd, MS2 coat protein; higher = weaker binding; RNA-MaP array; FMN 200 µM where present. The method in brief: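 In 100 mM Tris-HCl pH 7.5, 80 mM KCl, 4 mM MgCl2, BSA, DTT, yeast tRNA and Tween-20, SNAP-549-labelled MS2 coat protein was titrated from 0.7 or 1.5 nM, doubling to 3 µM, over designs transcribed by stalled E. coli RNA polymerase on Illumina sequencing-chip clusters. This was done first without ligand, then with ligand held constant. After green signal was normalised to red-channel RNA signal and control-cluster median Fmax, the apparent Kd was taken as the median of filtered per-cluster binding-curve fits.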

Where [1] appears, read: designed as: OFF switch for flavin mononucleotide, no ligand.
The mark [2] stands for this setting: ligand present: flavin mononucleotide, designed as: OFF switch for flavin mononucleotide.
The mark [3] stands for this setting: designed as: ON switch for flavin mononucleotide, no ligand.
[4] abbreviates: ligand present: flavin mononucleotide, designed as: ON switch for flavin mononucleotide.

What is called apparent Kd is a dissociation constant that holds for the conditions of the assay. Turning to “UUAUUAUGUGUAGGAUAUGCAUAUUAUGAUUAUGCAGAAGGACAUGAGGAUCACCCAUGUAUAUUAUUAUUAUAUAUUAUAUAU”, the “apparent Kd” value under setting [1] turned out to be 0.0133 µM and the “apparent Kd” value under setting [2] was 0.0211 µM.
In the case of “UGGCUACAUGAGGAUCACCCAUGUCAGGAUAUGCCGUCGGAUUGCCUUCGUCGUUCGGGUAGAAGGGACUGCGG”, the “apparent Kd” value was 0.0246 µM under setting [1] and 0.0241 µM under setting [2].
The like results for “UGCAUGGUAGGAUAUACGGAGCAUUAGGGUUUGUUGUGUGGACAUGAGGAUCACCCAUGUAGAAGGGCCGUGCU” were, in that order, 0.0428 µM and 0.0652 µM.
In the case of “UUGUUGUGAGGAUAUCCAAUAUAUGACAUGAGGAUCACCCAUGUUUCCACUCGUACCUCCGGAGAAGGCACUUGGU”, the “apparent Kd” value was found to be 0.0355 µM under setting [1] and 0.0291 µM under setting [2].
Consider “GUUUUUCCUCAUGUACAUGAGGAACAUGAGGAUCACCCAUGUAGAAGGAAUUUUUUUAAGUUUAGUUAGGAUAUACAUAUAUUG”, for which the “apparent Kd” value is, setting by setting: under setting [1], 0.106 µM; under setting [2], 0.0715 µM.
Turning to “UCGUGAAGGACAGGAUAUGGACAUGAGGAUCACCCAUGUACAUGGGAAUAUAUACUGAAUUUGUACUAGAAGGGUUACAUAAAC”, the “apparent Kd” value reads like this: under setting [1], 0.0309 µM; under setting [2], 0.0198 µM.
Turning to “UGUCGGAGGAGAGGAUAUUACAUGAGGAUCACCCAUGUAUGAACCAAUAGCUGGAAACAGCAAUGUAAGAAGGCUGCUCCGACA”, the “apparent Kd” value was found to be 0.00817 µM under setting [1] and 0.0814 µM under setting [2].
Regarding “CCCUGAGAUUGGUUAAUUGGCUGAUAGGAUAUCCUCGGACAUGAGGAUCACCCAUGUUAACUAUUGGAGAAGGGUCAGCGAAAG”, the “apparent Kd” value under setting [3] is 0.607 µM and the “apparent Kd” value under setting [4] turned out to be 0.0902 µM.
In the same order, the values of “UGGUACUAGGGAGGAUAUGGGAAGUUACAUGAGGAUCACCCAUGUUUAAGAAUGCCGAGAGGCAACUAGAAGGCCCUAGUACCU” are 0.0316 µM and 0.00624 µM.
Take “UGCGGUAGAGGAUAUACGUAGAAGUAGAUUCAUGUAAAACUACAUGAGGAUCACCCAUGUAGAAGGCUAUCGCU”: the “apparent Kd” value is, setting by setting: under setting [1], 0.0229 µM; under setting [2], 0.23 µM.
In the same order, the values of “GAAAAGGUAGGAUAUACGAAAAAAAAGGGUAGAAAAAAAGCACAUGAGGAUCACCCAUGUAGAAGGACCAAAAG” are 0.0367 µM and 0.132 µM.
With “GCUAGUAUUGCAGGAUAUUGAGAAUAAUUAUUACAAGAAGGGCAUAACAUGAGGAUCACCCAUGUAUUCCUUAGUGAUACUAGC”, the “apparent Kd” value under setting [1] was found to be 0.00624 µM and the “apparent Kd” value under setting [2] came to 0.00607 µM.
Regarding “AGAACAUGAGGAUCACCCAUGUAAAGGUCGGUCAAUAAGGGUGAGGAUAUGCUUAAAAUAAGGUAGCAGAAGGUACUUGGUGCA”, the “apparent Kd” value by setting is: under setting [3], 0.398 µM; under setting [4], 0.508 µM.
“GCCAUCGCAUGAGGAUAUGGACAGGUUUCCUGUCCAGAAGGCAUGUCAUAAGACAUGAGGAUCACCCAUGUAGUUAAGAUGGCA”: the “apparent Kd” value under setting [3] came out at 0.908 µM and the “apparent Kd” value under setting [4] worked out at 0.0459 µM.
In the case of “AACUUGCGCACAGGAUAUCCACGGAGCGGACGUGGAGAAGGGUGACAUGAGGAUCACCCAUGUACGUAAGUCUAGAUCACUUCC”, the “apparent Kd” value runs as follows: under setting [3], 0.199 µM; under setting [4], 0.0191 µM.
For the sequence “UGCUAGGAUGGGUCUAAUGGACCUCAGGAUAUGCUUGUACAUGAGGAUCACCCAUGUAACAUUGUGCAGAAGGGAGGAUCCACG”, the “apparent Kd” value reads like this: under setting [3], 0.00845 µM; under setting [4], 0.00493 µM.
Regarding “UCUGGUCGAGGAUAUGCAAUCGUGCUUCGGCACGUAAGAUCACAUGAGGAUCACCCAUGUAGAAGGCGACCAGA”, the “apparent Kd” value turned out to be 0.0223 µM under setting [1] and 0.0783 µM under setting [2].
In the same order, the values of “GCUAGUCAUGUCAGGAUAUGCUGAACCUUGGUUCAGCAGAAGGGACAUGAGGAUCACCCAUGUGCCUAACUAGC” are 0.0421 µM and 0.402 µM.
Take “CCCAGAGAUGAGAAGGGACACGGGUGCUUUCUGACAUGAGGAUCACCCAUGUCAGGAUAUCAGCAUGGCGUCGGGAUGCCCGAC”: the “apparent Kd” value came to 0.00724 µM under setting [1] and 0.0058 µM under setting [2].
As for “AGACUCUCUGGAGGAUAUCAUAGUCGUUGACUAUGAGAAGGUUAGCUAUCUUACAUGAGGAUCACCCAUGUGAUCUCUCUCGAG”, the “apparent Kd” value came out at 0.0181 µM under setting [1] and 0.0146 µM under setting [2].
In the same order, the values of “GUACCUCAAGUGAGGAUAUGUCAUUACCGGUGAAGAUAGAAGGCACAUGAGGAUCACCCAUGUGUGGCUCCGUC” are 0.0235 µM and 0.0958 µM.
With “CGAUAUUAUGCAGGAUAUCUUUCUUGAAUGAGGAGAGAAGGGCAUAGGGAGACAUAAGCCUUAUUACAUGAGGAUCACCCAUGU”, the “apparent Kd” value is, setting by setting: under setting [1], 0.0109 µM; under setting [2], 0.0095 µM.
Turning to “UUACAGCAAGGAUAUACGGGCUGUGCUUUUCAUUUCUUACAACAUGAGGAUCACCCAUGUAGAAGGUGCAACUU”, the “apparent Kd” value by setting is: under setting [1], 0.0348 µM; under setting [2], 0.0633 µM.
“UCAGUAGAGUCAGGAUAUACGAAAGAAGAUCCUUACAUGAGGAUCACCCAUGUAGAAGGGACUCUACUGUAAGUCGGAAACGAC”: the “apparent Kd” value is, setting by setting: under setting [1], 0.129 µM; under setting [2], 0.192 µM.
With “GGAUGACAAAGUCAUCCUUAACGAACAUGAGGAUCACCCAUGUAGGAUAUGCUACUCAAAGAGUAGCAGAAGGACAUGUGCCUU”, the “apparent Kd” value under setting [1] amounted to 0.035 µM and the “apparent Kd” value under setting [2] was 0.242 µM.
Turning to “CCUCUGUAAGGAUAUACGGAGACCACUGGAAUCAGUGGAAAGUAGAAGGUACAUGAGGAUCACCCAUGUGAGAA”, the “apparent Kd” value is, setting by setting: under setting [1], 0.0866 µM; under setting [2], 0.151 µM.
The like results for “GCGUCACAAUUAGAACCGAUACGAACAUGAGGAUCACCCAUGUAGGAUAUGCUAGAAGUUGAGUUGCAGAAGGACAUUUAUCGC” were, in that order, 0.0111 µM and 0.0106 µM.
For the sequence “UGGAUCAUCGGAGGAUAUCAUGUAGAUACAUGAGGAUCACCCAUGUCGUACGAGAGUACGGAGAUUGAGAAGGCCGAUGAUCCU”, the “apparent Kd” value reads like this: under setting [3], 0.0316 µM; under setting [4], 0.0148 µM.
As to “GCGUUGUACGAGAAGGCCAAUACAUGAGGAUCACCCAUGUAAAGUUGUAAUGGAGGAUAUCGAACACAUUCAAUAAUGCAACGC”, the “apparent Kd” value under setting [1] was found to be 0.00829 µM and the “apparent Kd” value under setting [2] is 0.00566 µM.
With “UAAUCUCAGAUAGGAUAUAUAGGAUGAUUUAAGACCGAACAUGAGGAUCACCCAUGUGAUUAUCUGUAGAAGGAUCAAUGACCC”, the “apparent Kd” value under setting [3] amounted to 0.285 µM and the “apparent Kd” value under setting [4] amounted to 0.246 µM.
Regarding “UGUCGGAGCAGAGGAUAUUACAUGAGGAUCACCCAUGUAUGAACCAAUAGCUGGAAACAGCCAUGUAAGAAGGCUGCUCCGACA”, the “apparent Kd” value was 0.157 µM under setting [1] and 0.543 µM under setting [2].
For the sequence “UAAAUUAUCAAGAAGGCUAACAUGAGGAUCACCCAUGUUGUACAUGGAUAUAGAGGAUAUUGCUAAUAAUUAUUUAUCAUAAUU”, the “apparent Kd” value by setting is: under setting [1], 0.0153 µM; under setting [2], 0.0148 µM.
For “GGGUACAUCGGAGGAUAUGAUGUAAAUACAUGAGGAUCACCCAUGUCGAUGGAGACAUCGGAGAUUGAGAAGGCCGAUGUACCG”, the “apparent Kd” value runs as follows: under setting [3], 0.0882 µM; under setting [4], 0.0322 µM.
Take “CGCACUUAUAGAGGAUAUGUUGUACAUGAGGAUCACCCAUGUGUUUUUGUAUCAAUAUUAGUGAAACAGAAGGCUAUUUGUGCG”: the “apparent Kd” value by setting is: under setting [1], 0.00576 µM; under setting [2], 0.00496 µM.
Consider “UUUAUUAAUUAAUAUAAUAAGAUCACAUGAGGAUCACCCAUGUAGGAUAUCAGCUCGAUUAGAGCUGAGAAGGACAUAAUUAUA”, for which the “apparent Kd” value under setting [1] came to 0.0348 µM and the “apparent Kd” value under setting [2] was 0.11 µM.
The like results for “UAUUUACGAGGAUAUCGUUUUUUUCACAUGAGGAUCACCCAUGUUGUUUAUGUUGCGUUGCGAGAAGGCGUUUGUU” were, in that order, 0.0311 µM and 0.023 µM.
